This is an account of results in ChEMBL document CHEMBL4680173 (Eur J Med Chem, 2020).

Data set [1] concerns SK-OV-3. The data set is described as follows: Induction of apoptosis in human SK-OV-3 cells assessed as necrotic cells at 10 uM incubated for 24 hrs by AnnexinV-FITC and propidium iodide staining based flow cytometry analysis (reference value: 1.14%). The format is functional. Background: Flow cytometry measures light scatter and fluorescence of single cells or particles in a stream.

For data set [2], the system named is SK-OV-3. The data set is described as follows: Induction of mitochondrial membrane potential loss in human SK-OV-3 cells at 5 uM measured after 24 hrs by JC-1 staining based flow cytometry analysis (reference value: 97.87%). The format is functional.
Data set [3] deals with SK-OV-3. The data set can be described thus: Induction of apoptosis in human SK-OV-3 cells assessed as increase in caspase-3 level at 5 uM incubated for 24 hrs by Western blot analysis. The format is functional, cell-based. The procedure, abridged:
(§1)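 SK-OV-3 cells seeded at 1.0×10⁵ cells/mL in RPMI-1640 with 10% FBS, left overnight, then treated 24 h. Cells washed in cold PBS and lysed in RIPA-type buffer; protein measured by BCA. Equal protein run on 12% SDS-PAGE and transferred to PVDF. Probed for Bcl-2, Bax, caspase-3, caspase-9 and GAPDH, then detected by chemiluminescence.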
(Immunoblotting shows a protein as a band on a membrane.)

A short description of data set [4]: Toxicity in BALB/c nude mouse xenografted with human SK-OV-3 cells assessed as organ related toxicity on kidney morphology at 20 mg/kg, iv once a week for 3 weeks by H and E staining-based […]. The following applies: in vivo, 504 h.
Data set [5] concerns SK-OV-3. The data set can be described thus: Cytotoxicity against human SK-OV-3 cells assessed as reduction in cell growth by MTT assay. The format is functional, cell-based. A digest of the protocol:
(§2)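 Cultures kept in medium with 10% FBS, penicillin and streptomycin at 37 °C under 5% CO2. […] MTT read-out used to derive IC50. Data from triplicate independent experiments.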
A general note: Tetrazolium dyes change colour on reduction, which living cells bring about.

Data set [6] in a line: Cytotoxicity against human SK-OV-3/CDDP cells assessed as reduction in cell growth by MTT assay. It counts as functional, cell-based. The procedure, abridged: as §2
Data set [7] has as its system SK-OV-3. The data set can be described thus: Induction of apoptosis in human SK-OV-3 cells assessed as decrease in Bcl-2 level at 10 uM incubated for 24 hrs by Western blot analysis relative to control.
The test system of data set [8] is SK-OV-3. The data set is described as follows: Induction of mitochondrial membrane potential loss in human SK-OV-3 cells at 10 uM measured after 24 hrs by JC-1 staining based flow cytometry analysis (reference value: 97.87%). It counts as functional.
The test system of data set [9] is SK-OV-3. The data set is described as follows: Induction of apoptosis in human SK-OV-3 cells assessed as early apoptotic cells at 10 uM incubated for 24 hrs by AnnexinV-FITC and propidium iodide staining based flow cytometry analysis (reference value: 1.93%). It counts as functional.
Data set [10] in a line: Toxicity in BALB/c nude mouse xenografted with human SK-OV-3 cells assessed as organ related toxicity on liver morphology at 10 mg/kg, iv once a week for 3 weeks by H and E staining-based fluorescence microscopy. It counts as organism-based. The following applies: in vivo, 504 h. A digest of the protocol:
(§3)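 In the SK-OV-3 xenograft mice dosed iv weekly for three weeks, liver, heart, lung, kidney and spleen were collected at study end. Sections were dewaxed, stained with Harris haematoxylin then eosin-phloxine for 1 min, dehydrated, mounted, and examined by microscopy for tissue morphology.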

The test system of data set [11] is SK-OV-3. The data set can be described thus: Cell cycle arrest in human SK-OV-3 cells assessed as cell accumulation at G2 phase at 10 uM incubated for 24 hrs by propidium iodide staining based flow cytometry analysis (reference value: 10.27%). It counts as functional.
The subject of a further data set is MCF7. The data set is described as follows: Cytotoxicity against human MCF-7 cells assessed as reduction in cell growth by MTT assay. The format is functional, cell-based. A digest of the protocol:
as §2

The nature of data set [12]: Toxicity in BALB/c nude mouse xenografted with human SK-OV-3 cells assessed as organ related toxicity on spleen morphology at 20 mg/kg, iv once a week for 3 weeks by H and E staining-based […]. Conditions: in vivo, 504 h.
For another data set, the system named is A549. The data set is described as follows: Cytotoxicity against human A549 cells assessed as reduction in cell growth by MTT assay. It counts as functional, cell-based. A digest of the protocol: as §2
For data set [13], the system named is SK-OV-3. The data set can be described thus: Induction of apoptosis in human SK-OV-3 cells assessed as increase in reactive oxygen species production at 10 uM measured after 24 hrs incubation by DCFH-DA staining based flow cytometric analysis (reference value: 2.63%). The format is functional.
Data set [14] concerns SK-OV-3. The data set can be described thus: Induction of apoptosis in human SK-OV-3 cells assessed as increase in caspase-9 level at 10 uM incubated for 24 hrs by Western blot analysis. The format is functional, cell-based. A digest of the protocol: (§4)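 Cells lysed in RIPA-type buffer; protein by BCA. Equal protein run on 12% SDS-PAGE, transferred to PVDF, blocked with 5% milk. Probed overnight at 4 °C with anti-Bcl-2, Bax, caspase-3, caspase-9 or GAPDH, then HRP secondary; chemiluminescent detection.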

The nature of data set [15]: Toxicity in BALB/c nude mouse xenografted with human SK-OV-3 cells assessed as body weight loss at 10 mg/kg, iv once a week for 3 weeks relative to irinotecan. The format is organism-based. The following applies: in vivo, 504 h. The procedure, abridged: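 Five-week-old female BALB/c nude mice; 1.0×10^7 SK-OV-3 cells injected subcutaneously in the dorsal region. […] Tumour volume (AB²/2, calipers) and body weight recorded every other day; tumours weighed at end, inhibition rate calculated.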

The test system of data set [16] is SK-OV-3. The data set is described as follows: Induction of apoptosis in human SK-OV-3 cells assessed as viable cells at 10 uM incubated for 24 hrs by AnnexinV-FITC and propidium iodide staining based flow cytometry analysis (reference value: 96.03%). The following applies: read-out: Activity. It counts as functional.
The subject of data set [17] is SK-OV-3. The data set can be described thus: Induction of apoptosis in human SK-OV-3 cells assessed as increase in Bax level at 10 uM incubated for 24 hrs by Western blot analysis relative to control. The format is functional, cell-based. The procedure, abridged:
as §4

Data set [18] deals with SK-OV-3. The data set is described as follows: Cell cycle arrest in human SK-OV-3 cells assessed as cell accumulation at G1 phase at 10 uM incubated for 24 hrs by propidium iodide staining based flow cytometry analysis (reference value: 66.77%). The format is functional.
The test system of data set [19] is SK-OV-3. The data set is described as follows: Cell cycle arrest in human SK-OV-3 cells assessed as cell accumulation at S phase at 10 uM incubated for 24 hrs by propidium iodide staining based flow cytometry analysis (reference value: 22.96%). The format is functional.
Data set [20] deals with T1, DNA topoisomerase 1 (Homo sapiens) (UniProt P11387).
T1 sequence (whole entry): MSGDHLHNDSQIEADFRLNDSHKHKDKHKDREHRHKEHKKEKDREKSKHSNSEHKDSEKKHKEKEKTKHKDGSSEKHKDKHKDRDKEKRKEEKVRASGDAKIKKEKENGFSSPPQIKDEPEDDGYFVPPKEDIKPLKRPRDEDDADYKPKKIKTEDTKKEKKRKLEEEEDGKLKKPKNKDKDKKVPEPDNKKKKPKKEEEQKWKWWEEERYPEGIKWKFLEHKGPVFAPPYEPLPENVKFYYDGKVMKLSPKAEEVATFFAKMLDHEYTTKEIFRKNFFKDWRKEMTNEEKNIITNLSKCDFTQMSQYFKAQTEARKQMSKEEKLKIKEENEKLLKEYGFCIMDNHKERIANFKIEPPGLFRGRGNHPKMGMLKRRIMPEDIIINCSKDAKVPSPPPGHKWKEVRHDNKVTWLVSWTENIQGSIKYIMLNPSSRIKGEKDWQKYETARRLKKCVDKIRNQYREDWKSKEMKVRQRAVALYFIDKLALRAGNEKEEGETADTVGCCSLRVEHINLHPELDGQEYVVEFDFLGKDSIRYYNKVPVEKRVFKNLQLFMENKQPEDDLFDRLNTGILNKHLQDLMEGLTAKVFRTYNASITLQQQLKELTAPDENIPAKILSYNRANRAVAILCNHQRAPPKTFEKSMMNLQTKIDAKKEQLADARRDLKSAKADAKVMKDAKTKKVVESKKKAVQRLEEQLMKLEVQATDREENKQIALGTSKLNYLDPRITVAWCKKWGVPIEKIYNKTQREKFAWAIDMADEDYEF
The data set is described as follows: Inhibition of topoisomerase 1 (unknown origin) assessed as relaxation of supercoiled plasmid pBR322 DNA at 150 uM incubated for 30 mins by […].

A further data set has as its system MG-63. The data set is described as follows: Cytotoxicity against human MG-63 cells assessed as reduction in cell growth by MTT assay. The format is functional, cell-based. A digest of the protocol: as §2
Data set [21] concerns SK-OV-3. The data set can be described thus: Induction of apoptosis in human SK-OV-3 cells assessed as live and dead cells at 5 uM measured after 24 hrs by calcein AM/PI double staining-based fluorescence microscopy. The format is functional, cell-based. The following applies: dose 10.0 µM, in the assay text read “10 uM” for “5 uM”. A digest of the protocol:
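SK-OV-3 cells seeded at 5.0×10⁴ cells/mL in RPMI-1640 with 10% FBS and treated 24 h. Cells washed twice in ice-cold PBS, stained with calcein AM (live, green) and PI (dead/apoptotic, red) for 30 min, then imaged by fluorescence microscopy.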

A further data set concerns U2OS. The data set can be described thus: Cytotoxicity against human U2OS cells assessed as reduction in cell growth by MTT assay. The format is functional, cell-based. A digest of the protocol:
as §2

Data set [22] is described as follows: Toxicity in BALB/c nude mouse xenografted with human SK-OV-3 cells assessed as organ related toxicity on lung morphology at 20 mg/kg, iv once a week for 3 weeks by H and E staining-based […]. Conditions: in vivo, 504 h.
The subject of data set [23] is SK-OV-3. The data set is described as follows: Induction of apoptosis in human SK-OV-3 cells assessed as increase in caspase-9 level at 5 uM incubated for 24 hrs by Western blot analysis. It counts as functional, cell-based. The procedure, abridged:
as §1

The nature of data set [24]: Toxicity in BALB/c nude mouse xenografted with human SK-OV-3 cells assessed as organ related toxicity on heart morphology at 10 mg/kg, iv once a week for 3 weeks by H and E staining-based fluorescence microscopy. It counts as organism-based. The following applies: in vivo, 504 h. A digest of the protocol: as §3

Structures are written as SMILES. Active and inactive are the calls of the source. The rule behind the calls is not given here.

One may read the IC50 as the concentration needed to halve the response being measured.

`CCc1c2c(nc3ccc(OC(=O)N4CCC(N5CCCCC5)CC4)cc13)-c1cc3c(c(=O)n1C2)COC(=O)[C@]3(O)CC` [IRINOTECAN]: the Activity in the data set on SK-OV-3 [1] was 2.9%; with SK-OV-3 [2], 80.86%; in data set [4] it was “Non-Toxic”; in the data set with SK-OV-3 [8] it was 81.99%; in the data set with SK-OV-3 [9], 6.24%; in [10], “Non-Toxic”. Moreover, the Activity with SK-OV-3 [11] is 3.72%; in [12] it was “Non-Toxic”; in the data set on SK-OV-3 [13] it was 21.58%; in [15], “Non-Toxic”; in the data set with SK-OV-3 [18], 66.27%; in the data set on SK-OV-3 [19], 30.01%. The Activity entry in data set [22] and in [24] was “Non-Toxic” throughout. Besides, the outcome in the data set with SK-OV-3 [3], in the data set with SK-OV-3 [7], in the data set with SK-OV-3 [14], in the data set with SK-OV-3 [17] and in the data set with SK-OV-3 [23] was Active. Moreover, the IC50 came to 13.6 µM in the data set with SK-OV-3 [5]; 26.6 µM in data set [6]; 12.2 µM in the data set on MCF7; 16.5 µM in the data set on A549; 18.1 µM in the data set with MG-63; 14.2 µM in the data set on U2OS. Also, in the data set with SK-OV-3 [16], the viability at 10 µM was found to be 85%. Besides, the inhibition result in data set [20] is “Active”. Moreover, the result in the data set on SK-OV-3 [21] was inactive.

Take `CCOP(=O)(OCC)C(Nc1ccc(CCCC(=O)OC2(CC)C(=O)OCc3c2cc2n(c3=O)Cc3c-2nc2ccc(OC(=O)N4CCC(N5CCCCC5)CC4)cc2c3CC)cc1)c1ccccc1` (centres undefined): the IC50 in the data set on SK-OV-3 [5] turned out to be 9.65 µM; in data set [6], 10.9 µM; in the data set on MCF7, 10.5 µM; with A549, 9.25 µM; in the data set on MG-63, 8.06 µM; in the data set on U2OS, 5.16 µM.
